{
  "source": "ChEMBL document CHEMBL4665634",
  "about": "“Inhibiting Aβ toxicity in Alzheimer's disease by a pyridine amine derivative” (Eur J Med Chem, 2019)",
  "key": {"Caenorhabditis elegans": {"system": "Caenorhabditis elegans", "assay": "Effect on skn-1 mRNA expression in Caenorhabditis elegans CL4176 at 50 uM by qRT-PCR analysis", "format": "functional", "in_short": "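CL4176 qRT-PCR of skn-1 or sod-3. RNA extracted with Trizol, EvaGreen qRT-PCR run for 40 cycles (95 °C 5 s, 60 °C 5 s). Normalized to ama-1 by the 2^−ΔΔCt method. Three independent RNA/cDNA preparations, run in triplicate.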"}, "[1]": {"assay": "Solubility of the compound in water", "format": "physicochemical"}, "[2]": {"assay": "Inhibition of Zn2+ induced amyloid beta (1 to 40) aggregation assessed as reduction in fluorescence intensity at 20 uM preincubated for 5 mins in presence of ZnCl2 followed by compound addition addition and incubated for 24 hrs by Thioflavin T based fluorometric assay", "in_short": "(§1)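 Aβ40 (20 µM) preincubated with CuCl2 or ZnCl2 (20 µM) for 5 min at room temperature. Compound (20 µM) added, incubated 37 °C for 24 h. ThT (5 µM) added, fluorescence read at ex 450/em 485 nm. Mean ± S.D. of at least three independent experiments.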"}, "[3]": {"assay": "Inhibition of Zn2+ induced amyloid beta (1 to 42) aggregation assessed as reduction in fibril formation incubated for 24 hrs in presence of Zn2+ by Thioflavin T based fluorometric assay", "in_short": "(§2)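 Aβ42 (20 µM) mixed with compound (0.1–100 µM), with or without Zn2+ (20 µM), in Tris-HCl pH 7.4, incubated at 37 °C for 24 h. ThT (5 µM) added, fluorescence read at ex 450/em 485 nm.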"}, "[4]": {"assay": "Disaggregation of Zn2+ induced fibrils of amyloid beta (1 to 40) assessed as appearance of small soluble fragments at 0.1 to 100 uM incubated for 24 hrs uranyl acetate staining-based by TEM analysis", "conditions": "dose microM 0.1-100, time 24.0 hrs"}, "[5]": {"biological_target": "T1, Amyloid-beta precursor protein (Homo sapiens, UniProt P05067)", "T1 sequence (P05067 whole entry)": "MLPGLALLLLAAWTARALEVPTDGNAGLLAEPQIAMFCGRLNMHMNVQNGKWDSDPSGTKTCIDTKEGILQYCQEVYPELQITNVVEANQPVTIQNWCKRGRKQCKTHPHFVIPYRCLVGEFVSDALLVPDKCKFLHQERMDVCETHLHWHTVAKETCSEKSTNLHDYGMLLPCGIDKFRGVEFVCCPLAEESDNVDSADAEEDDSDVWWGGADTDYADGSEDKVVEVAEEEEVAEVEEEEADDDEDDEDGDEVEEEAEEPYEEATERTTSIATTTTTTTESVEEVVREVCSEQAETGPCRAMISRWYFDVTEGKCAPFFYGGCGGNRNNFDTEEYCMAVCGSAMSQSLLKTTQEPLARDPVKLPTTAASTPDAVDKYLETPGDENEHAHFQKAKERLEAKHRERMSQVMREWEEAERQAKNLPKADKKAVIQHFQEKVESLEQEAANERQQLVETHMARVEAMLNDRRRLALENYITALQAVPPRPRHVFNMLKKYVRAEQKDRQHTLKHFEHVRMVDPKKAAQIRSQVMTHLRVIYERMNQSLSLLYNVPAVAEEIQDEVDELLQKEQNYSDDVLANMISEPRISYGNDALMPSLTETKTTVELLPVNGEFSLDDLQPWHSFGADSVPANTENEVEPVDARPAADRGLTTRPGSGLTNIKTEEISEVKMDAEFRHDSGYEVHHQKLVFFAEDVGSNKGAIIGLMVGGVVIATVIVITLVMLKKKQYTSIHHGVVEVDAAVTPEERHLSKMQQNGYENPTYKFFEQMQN", "assay": "Inhibition of self-induced aggregation amyloid beta (1 to 42) (unknown origin) assessed as reduction in fibril formation incubated for 24 hrs by Thioflavin T based fluorometric assay", "in_short": "as §2"}, "[6]": {"assay": "Inhibition of Cu2+ induced amyloid beta (1 to 40) aggregation assessed as reduction in fluorescence intensity at 20 uM preincubated for 5 mins in presence of CuCl2 followed by compound addition addition and incubated for 24 hrs by Thioflavin T based fluorometric assay", "in_short": "as §1"}, "[7]": {"biological_target": "T1, Amyloid-beta precursor protein", "assay": "Inhibition of self-induced amyloid beta (1 to 42) (unknown origin) aggregation assessed as decrease in negative band ellipticity and shift around 230 nm resulting in inhibition of beta-sheets formation at 80 uM incubated for 24 hrs by circular dichroism spectroscopy", "in_short": "(§3)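 CD spectra taken on Aβ42 (40 µM). Metal ion (ZnCl2 or CuCl2, 40 µM) was preincubated 5 min at room temperature where present, then compound (80 µM) was added and incubated at 37 °C for 24 h. Spectra recorded 190–270 nm in a 1.0 cm quartz cell, bandwidth 0.1 nm, response time 10 s.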"}, "[8]": {"biological_target": "T1, Amyloid-beta precursor protein", "assay": "Inhibition of self-induced amyloid beta (1 to 42) (unknown origin) aggregation assessed as decrease in negative band ellipticity and shift around 230 nm resulting in modulation of amyloid beta (1 to 42) conformation at 80 uM incubated for 24 hrs by circular dichroism spectroscopy", "in_short": "as §3"}, "[9]": {"assay": "Inhibition of Zn2+ induced amyloid beta (1 to 40) aggregation assessed as appearance of granule like species at 0.1 to 100 uM incubated for 24 hrs uranyl acetate staining-based by TEM analysis", "conditions": "dose microM 0.1-100, time 24.0 hrs"}, "[10]": {"assay": "Inhibition of Cu2+ induced amyloid beta (1 to 40) aggregation assessed as appearance of granule like species at 0.1 to 100 uM incubated for 24 hrs uranyl acetate staining-based by TEM analysis", "conditions": "dose microM 0.1-100, time 24.0 hrs"}, "[11]": {"assay": "Disaggregation of Cu2+ induced fibrils of amyloid beta (1 to 40) assessed as appearance of small soluble fragments at 0.1 to 100 uM incubated for 24 hrs uranyl acetate staining-based by TEM analysis", "conditions": "dose microM 0.1-100, time 24.0 hrs"}, "PC-12": {"system": "PC-12", "assay": "Cytotoxicity against rat PC-12 cells assessed as reduction in cell viability at 100 uM measured after 48 hrs by MTT assay relative to control", "format": "cell-based", "conditions": "pc-12, 48 h", "in_short": "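PC12 cells differentiated with NGF, then cultured overnight in RPMI-1640 with 10% FBS at 37 °C, 5% CO2. MTT assay with formazan absorbance at 570 nm. Viability = (OD test − blank)/(OD control − blank) × 100%, mean of three replicates.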"}, "[12]": {"biological_target": "T1, Amyloid-beta precursor protein", "assay": "Inhibition of amyloid beta (1 to 42)-induced paralysis in transgenic Caenorhabditis elegans CL4176 expressing human amyloid beta (1 to 42) assessed as paralyzed worms at 50 uM treated for 49 hrs at 25 degreeC by microscopic analysis (reference value: 87 %)", "set-up": "scale not given: the % may be the effect or the level left"}, "[13]": {"biological_target": "T1, Amyloid-beta precursor protein", "assay": "Inhibition of amyloid beta (1 to 42)-induced paralysis in transgenic Caenorhabditis elegans CL4176 expressing human amyloid beta (1 to 42) assessed as paralyzed worms at 100 uM treated for 49 hrs at 25 degreeC by microscopic analysis (reference value: 87 %)", "set-up": "scale not given: the % may be the effect or the level left"}, "[14]": {"biological_target": "T1, Amyloid-beta precursor protein", "assay": "Inhibition of amyloid beta (1 to 42)-induced paralysis in transgenic Caenorhabditis elegans CL4176 expressing human amyloid beta (1 to 42) assessed as paralyzed worms at 200 uM treated for 49 hrs at 25 degreeC by microscopic analysis (reference value: 87 %)", "set-up": "scale not given: the % may be the effect or the level left"}, "[15]": {"biological_target": "T1, Amyloid-beta precursor protein", "assay": "Inhibition of amyloid beta (1 to 42)-induced paralysis in transgenic Caenorhabditis elegans GMC101 expressing human amyloid beta (1 to 42) assessed as paralyzed worms at 50 uM measured after 92 hrs by microscopic analysis relative to control", "set-up": "scale not given: the % may be the effect or the level left"}, "[16]": {"biological_target": "T1, Amyloid-beta precursor protein", "assay": "Inhibition of amyloid beta (1 to 42)-induced paralysis in transgenic Caenorhabditis elegans GMC101 expressing human amyloid beta (1 to 42) assessed as paralyzed worms at 100 uM measured after 92 hrs by microscopic analysis relative to control", "set-up": "scale not given: the % may be the effect or the level left"}, "[17]": {"biological_target": "T1, Amyloid-beta precursor protein", "assay": "Inhibition of amyloid beta (1 to 42)-induced paralysis in transgenic Caenorhabditis elegans GMC101 expressing human amyloid beta (1 to 42) assessed as paralyzed worms at 200 uM measured after 92 hrs by microscopic analysis relative to control", "set-up": "scale not given: the % may be the effect or the level left"}, "[18]": {"biological_target": "T1, Amyloid-beta precursor protein", "assay": "Inhibition of amyloid beta (1 to 42)-induced paralysis in transgenic Caenorhabditis elegans CL4176 L3 expressing human amyloid beta (1 to 42) assessed as roller movement of worms by microscopic analysis"}, "[19]": {"biological_target": "T1, Amyloid-beta precursor protein", "assay": "Inhibition of amyloid beta (1 to 42)-induced paralysis in transgenic Caenorhabditis elegans GMC101 L3 expressing human amyloid beta (1 to 42) assessed as reduction in fluorescence intensity at 50 uM incubated for 2 days by fluorescence based confocal microscopic analysis relative to control", "conditions": "time 2.0 day", "in_short": "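GMC101 L3 worms kept on compound plates (50, 100 µM) at 25 °C for 2 days, mounted on 2% agarose pads. GFP imaged by confocal microscopy at ex 488/em 500–530 nm and intensity quantified. Two experiments, 15 worms per group.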"}},
  "note": "Active and inactive are the calls of the source. The calls are words filed in the database; no cut-off is given here.",
  "data": [
    {"compound": "Oc1cc(CN(Cc2ccccn2)Cc2ccccn2)cc(C[P+](c2ccccc2)(c2ccccc2)c2ccccc2)c1.[Br-]", "values": [
      {"measurement": "Activity", "setting": "Caenorhabditis elegans", "value": "inactive"},
      {"measurement": "solubility", "setting": "[1]", "value": "Insoluble"},
      {"measurement": "inhibition", "setting": "[2]", "value": "Active"},
      {"measurement": "IC50", "setting": "[3]", "value": 27.4, "unit": "µM"},
      {"measurement": "inhibition", "setting": "[3]", "value": "Dose-dependent effect"},
      {"measurement": "Activity", "setting": "[4]", "value": "Active"},
      {"measurement": "IC50", "setting": "[5]", "value": 12.5, "unit": "µM"},
      {"measurement": "inhibition", "setting": "[5]", "value": "Dose-dependent effect"},
      {"measurement": "inhibition", "setting": "[6]", "value": "Active"},
      {"measurement": "inhibition", "setting": "[7]", "value": "Active"},
      {"measurement": "inhibition", "setting": "[8]", "value": "Active"},
      {"measurement": "inhibition", "setting": "[9]", "value": "Active"},
      {"measurement": "inhibition", "setting": "[10]", "value": "Active"},
      {"measurement": "Activity", "setting": "[11]", "value": "Active"},
      {"measurement": "Activity", "setting": "PC-12", "value": 80.5, "unit": "%"},
      {"measurement": "Activity", "setting": "[12]", "value": 74, "unit": "%"},
      {"measurement": "Activity", "setting": "[13]", "value": 66, "unit": "%"},
      {"measurement": "Activity", "setting": "[14]", "value": 35, "unit": "%"},
      {"measurement": "Activity", "setting": "[15]", "value": 74, "unit": "%"},
      {"measurement": "Activity", "setting": "[16]", "value": 66, "unit": "%"},
      {"measurement": "Activity", "setting": "[17]", "value": 35, "unit": "%"},
      {"measurement": "Activity", "setting": "[18]", "value": "Active"},
      {"measurement": "inhibition", "setting": "[19]", "value": 43, "unit": "%"}
    ]}
  ]
}
